# Measurements published in ChEMBL document CHEMBL1671691 (Antimicrob Agents Chemother, 2010).
# pEC50: −log10 of the molar value. The source made the active and inactive calls. The calls are words filed in the database; no cut-off is given here.
# Key:
# [1] = test system: Influenza A virus; assay: Antiviral activity against 0.001 MOI adamantane-resistant zanamivir-,oseltamivir-susceptible Influenza A virus (A/pdm/California/04/2009(H1N1)) harboring M2 V28I, S31N mutant infected in MDCK cells assessed as determination of viral titer in cell culture at 1.6 uM after 24 hrs by immunofluorescence assay; format: functional, organism-based; details: A/California/04/2009(H1N1)
# In short: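 Focus inhibition assay: confluent MDCK monolayers infected at MOI ∼0.001–0.1. Adsorption 1 h at 4°C, washed twice, then DMEM with 2 μg/ml TPCK-trypsin and drug for 24 h at 37°C. Cells fixed in methanol/acetic acid at −20°C, immunostained with anti-NP monoclonals and FITC secondary, and foci counted. Supernatants also titrated by focus assay. Quadruplicate on two occasions.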
# [2] = test system: Influenza A virus; assay: Antiviral activity against adamantane-resistant zanamivir-,oseltamivir-susceptible Influenza A virus (A/pdm/California/04/2009(H1N1)) harboring M2 V28I, S31N mutant infected in MDCK cells assessed as determination of viral titer in cell culture at 128 uM after 24 hrs by immunofluorescence assay; format: functional, organism-based; details: A/California/04/2009(H1N1)
# [3] = test system: Influenza A virus; assay: Antiviral activity against adamantane-resistant zanamivir-,oseltamivir-susceptible Influenza A virus (A/New York/34/2008(H1N1)) harboring M2 L26I mutant infected in MDCK cells assessed as inhibition of viral replication after 3 days by microscopic analysis using crystal violet stain; format: functional, organism-based
# In short: (§1)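 Confluent MDCK-ATCC monolayers infected with virus diluted to give 15–45 plaques/well. Adsorption 1 h at 37°C without drug, then washed. Overlaid with 0.8% agarose in MEM containing drug plus TPCK-trypsin: 3 μg/ml for seasonal viruses, 2 μg/ml for 2009 A(H1N1). Incubated 3 days at 37°C, 5% CO2. Ethanol-fixed, crystal violet-stained, plaques counted. EC50 by curve fit; duplicates on three occasions, mean ± SD.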
# [4] = test system: Influenza A virus; assay: Antiviral activity against adamantane-resistant zanamivir-,oseltamivir-susceptible Influenza A virus (A/pdm/Mexico/4604/2009 (H1N1)) harboring M2 V28I, S31N mutant infected in MDCK cells assessed as inhibition of viral replication after 3 days by microscopic analysis using crystal violet stain; format: functional, organism-based, Influenza A virus (A/Mexico/4604/2009(H1N1))
# [5] = test system: Influenza A virus; assay: Antiviral activity against Influenza A virus (A/Illinois/10/2009(H1N1)) harboring neuraminidase H275Y mutant infected in MDCK cells from Mill Hill assessed as log reduction in viral titer at 1.6 uM after 24 hrs by immunofluorescent assay; format: functional
# In short: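 Yield reduction in MDCK-ATCC or MDCK-Mill Hill cells infected at MOI ∼0.01. Adsorption 1 h at 4°C, washed, then DMEM with 2 μg/ml TPCK-trypsin and drug. At 24 h, supernatants were titrated by immunofluorescent focus assay on MDCK cells with anti-NP monoclonals and FITC secondary. Titres as log10 FFU per 100 μl; detection limit <10 FFU. Quadruplicate, mean ± SD.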
# [6] = test system: Influenza A virus; assay: (§2) Antiviral activity against oseltamivir-susceptible zanamivir-, adamantane-resistant Influenza A virus (A/Texas/12/2007 (clone)(H3N2)) harboring neuraminidase E119I mutant and harboring M2 S31N mutant infected in MDCK cells assessed as inhibition of viral replication after 3 days by microscopic analysis using crystal violet stain; format: functional, organism-based, Influenza A virus (A/Texas/12/2007(H3N2))
# [7] = test system: Influenza A virus; assay: Antiviral activity against Influenza A virus (A/Illinois/10/2009(H1N1)) harboring neuraminidase H275Y mutant infected in MDCK cells from Mill Hill assessed as inhibition of viral replication after 3 days by microscopic analysis using crystal violet stain; format: functional
# [8] = test system: Influenza A virus; assay: Antiviral activity against adamantane-resistant zanamivir-,oseltamivir-susceptible Influenza A virus (A/pdm/New York/18/2009 (H1N1)) harboring M2 V28I, S31N mutant infected in MDCK cells assessed as inhibition of viral replication after 3 days by microscopic analysis using crystal violet stain; format: functional, organism-based, Influenza A virus (A/New York/18/2009(H1N1))
# In short: (§3)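 Plaque reduction on confluent MDCK-ATCC monolayers: pretitrated virus (15–45 plaques per well) adsorbed 1 h at 37°C without drug, then washed with PBS. Agarose overlay (0.8%, in MEM) with drug added, 3 days at 37°C. Cells fixed with 70% ethanol, stained with crystal violet, plaques counted. EC50 from curve fitting, averaged over three separate experiments in duplicate, ± SD.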
# [9] = Antiviral activity against adamantane-resistant zanamivir-,oseltamivir-susceptible Influenza B virus (B/Illinois/47/2005) infected in MDCK cells assessed as inhibition of viral replication after 3 days by microscopic analysis using crystal violet stain; format: functional, cell-based; details: 72 h
# [10] = test system: Influenza A virus; assay: Antiviral activity against adamantane-resistant zanamivir-,oseltamivir-susceptible Influenza A virus (A/pdm/California/07/2009 (H1N1)) harboring M2 V28I, S31N mutant infected in MDCK cells assessed as inhibition of viral replication after 3 days by microscopic analysis using crystal violet stain; format: functional, organism-based, A/California/07/2009(H1N1); in short: as §3
# [11] = test system: Influenza B virus; assay: Antiviral activity against oseltamivir-susceptible zanamivir-, adamantane-resistant Influenza B virus (B/Michigan/20/2005) harboring neuraminidase H274Y mutant infected in MDCK cells assessed as inhibition of viral replication after 3 days by microscopic analysis using crystal violet stain; format: functional, cell-based
# [12] = test system: Influenza A virus; assay: Antiviral activity against adamantane-resistant zanamivir-,oseltamivir-susceptible Influenza A virus (A/Florida/01/2009(H3N2)) harboring M2 S31N mutant infected in MDCK cells assessed as inhibition of viral replication after 3 days by microscopic analysis using crystal violet stain; format: functional, organism-based; in short: as §1
# [13] = test system: Influenza A virus; assay: Antiviral activity against adamantane-resistant zanamivir-,oseltamivir-susceptible Influenza A virus (A/pdm/California/04/2009 (H1N1)) harboring M2 V28I, S31N mutant infected in MDCK cells assessed as inhibition of viral replication after 3 days by microscopic analysis using crystal violet stain; format: functional, organism-based, A/California/04/2009(H1N1); in short: as §3
# [14] = Antiviral activity against adamantane-, oseltamivir-, zanamivir-resistant Influenza B virus (B/Illinois/03/2008) harboring neuraminidase E119A mutant infected in MDCK cells assessed as inhibition of viral replication after 3 days by microscopic analysis using crystal violet stain; format: functional, cell-based; in short: as §1
# [15] = test system: Influenza A virus; assay: Antiviral activity against adamantane-resistant zanamivir-,oseltamivir-susceptible Influenza A virus (A/pdm/California/05/2009 (H1N1)) harboring M2 V28I, S31N mutant infected in MDCK cells assessed as inhibition of viral replication after 3 days by microscopic analysis using crystal violet stain; format: functional, organism-based, Influenza A virus (A/California/05/2009(H1N1))
# [16] = test system: Influenza B virus; assay: microbe, parasite or virus in culture; details: (B/Rochester/01/2001), MDCK, 72 h
# [17] = test system: Influenza B virus; assay: Antiviral activity against oseltamivir-susceptible zanamivir-, adamantane-resistant Influenza B virus (B/Rochester/01/2001) harboring neuraminidase D198N mutant infected in MDCK cells assessed as inhibition of viral replication after 3 days by microscopic analysis using crystal violet stain; format: functional, organism-based
# [18] = test system: Influenza A virus; assay: as §2, with “(A/Bethesda/956/2006(H3N2))” for “(A/Texas/12/2007 (clone)(H3N2))”, “R292K” for “E119I”, “and” for “and harboring”; format: functional, organism-based
# [19] = test system: Influenza A virus; assay: as §2, with “(A/pdm/Washington/29/2009 (H1N1))” for “(A/Texas/12/2007 (clone)(H3N2))”, “M2 V28I, S31N” for “neuraminidase E119I”, “neuraminidase H274Y” for “harboring M2 S31N”; format: functional, organism-based, Influenza A virus (A/Washington/29/2009(H1N1))
# [20] = test system: Influenza B virus; assay: microbe, parasite or virus in culture; details: B/New York/22/2008, MDCK, 72 h
# [21] = test system: Influenza B virus; assay: microbe, parasite or virus in culture; details: B/Memphis/20/96, MDCK, 72 h
# [22] = test system: Influenza A virus; assay: Antiviral activity against adamantane-, oseltamivir-, zanamivir-resistant Influenza A virus (A/Idaho/01/2009(H1N1)) harboring neuraminidase H274Y mutant infected in MDCK cells assessed as inhibition of viral replication after 3 days by microscopic analysis using crystal violet stain; format: functional, organism-based, Influenza A virus (A/Idaho/01/2008(H1N1)); in short: as §1
compound,measurement,setting,value
NC(=O)c1nc(F)cnc1O [FAVIPIRAVIR],Activity,[1],Active
same,Activity,[2],Active
same,pEC50,[3],6.72
same,pEC50,[4],5.92
same,log10FFU,[5],4.5
same,pEC50,[6],5.40
same,log10FFU,[7],5.03
same,pEC50,[8],6.05
same,pEC50,[9],5.40
same,pEC50,[10],5.85
same,pEC50,[11],5.30
same,pEC50,[12],6.35
same,pEC50,[13],5.71
same,pEC50,[14],5.52
same,pEC50,[15],6.08
same,pEC50,[16],5.85
same,pEC50,[17],5.76
same,pEC50,[18],5.92
same,pEC50,[19],5.18
same,pEC50,[20],5.28
same,pEC50,[21],5.92
same,pEC50,[22],5.53
